Source: paper PMC9582731 (RSC Advances, 2022)

How the values were obtained:
[1] = tested on: λ-carrageenan-induced paw edema tissue; assay: H&E histological examination of paw edema tissue; type: in vivo, mice; conditions: treated animals vs λ-carrageenan model group
Method in brief: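 Mice given λ-carrageenan to induce paw edema. Groups: blank, model, indomethacin (positive control), and test compound at low and high dose. Paw tissue was examined by H&E staining for histological change or by immunohistochemical staining for TNF-α, including bone.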

in vitro = type: cell-based; conditions: mouse
[2] = tested on: λ-carrageenan-induced mouse paw edema; assay: λ-carrageenan-induced mouse paw edema test; type: in vivo; conditions: 10 mg kg^−1 i.g., 2 h before λ-carrageenan, at 2–6 h, ICR mice
Method in brief: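 Test compound given at a low and a high dose, alongside a blank group, a carrageenan-only model group and an indomethacin positive-control group; paw swelling induced with λ-carrageenan.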

[3] = tested on: acetic acid-induced writhing in mice; assay: Acetic acid-induced writhing analgesic test; type: in vivo; conditions: 3 days, acetic acid i.p., Kunming mice

Row | Structure (SMILES) | Histological change of paw biopsies (H&E) [1] | IC50 (in vitro) [µM] | Effect on paw edema [2] | Effect on number of writhes ([3]; 19.5 mg kg^−1 i.g.) | Effect on number of writhes ([3]; 200 mg kg^−1 i.g.)
1 | COc1ccc2c(c1)c(CC(=O)O)c(C)n2C(=O)c1ccc(Cl)cc1 [Indo, indomethacin] | a reduction in the λ-carrageenan-induced inflammatory response | > 100 | significantly inhibited the development of edema |  | 
2 | O=C(O)Cc1ccccc1Nc1c(Cl)cccc1Cl [Voltaren] |  |  |  | reduce the number of writhes considerably | 
3 | COC1=C[C@@H]2[C@@H]3Cc4ccc(OC)c(O)c4[C@]2(CCN3C)CC1=O [SIN, Sinomenine] |  | > 100 |  |  | almost no analgesic effects
